# Source: PubChem BioAssay
# Compounds with a hit are over-represented: about 3.6% of the library has one in this group of screens.
# PAFAH1B3 inh = PAFAH1B3 (human) inhibition; 0.28% of 340,000 active; recombinant PAFAH1B3, FP-rhodamine probe, fluorescence polarization; inhibition, % at 3.39 µM;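 active = inhibition above the screen-wide average of all tested compounds plus 3 SD, cut at about 25% in these data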;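 also: 0% = enzyme with DMSO only and 100% = wells lacking PAFAH1B3 protein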
# Target sequence (Q15102 whole entry, looked up): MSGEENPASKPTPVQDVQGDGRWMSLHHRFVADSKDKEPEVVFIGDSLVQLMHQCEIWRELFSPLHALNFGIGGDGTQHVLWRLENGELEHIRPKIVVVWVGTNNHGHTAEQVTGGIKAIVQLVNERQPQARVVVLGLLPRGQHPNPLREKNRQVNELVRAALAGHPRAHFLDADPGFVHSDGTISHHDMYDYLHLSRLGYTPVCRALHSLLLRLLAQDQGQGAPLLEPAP
# pPAFAH FP inh = pPAFAH (human) enzyme inhibition | Q13093 | recombinant pPAFAH, FP-rhodamine probe fluorescence polarization | inhibition, % at 3.39 µM | 1.5% of 330,000 active;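 active = inhibition above the mean inhibition across the screen plus 3 SD, cut at about 25% in these data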;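 also: inhibitors block binding of the rhodamine activity-based probe so polarization drops; 0% = enzyme with DMSO and 100% = wells lacking pPAFAH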
# PAFAH2 FP inh = PAFAH2 (human) inhibition | recombinant PAFAH2, FP-rhodamine activity probe, fluorescence polarization | Q99487 | inhibition, % at 3.39 µM | 0.99% of 340,000 active;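 active = inhibition above the mean over all tested compounds plus 3 SD, cut at about 30% in these data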;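 also: inhibitors block probe labeling of enzyme so polarization drops; 0% = enzyme with DMSO and 100% = wells lacking PAFAH2 protein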
# VIM-2 inhibitor = inhibitors of Pseudomonas aeruginosa VIM-2 metallo-beta-lactamase. purified VIM-2, nitrocefin hydrolysis, epi-absorbance fluorescence. inhibition, % at 5.6 µM. 0.89% of 290,000 active;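 active = inhibition above the mean of all tested compounds plus 3 SD, cutoff set per screening run, cut at about 7.5% in these data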;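 also: red hydrolysis product quenches plate fluorescence so inhibitors raise well fluorescence; 0% = enzyme with DMSO and 100% = DMSO without enzyme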
# IMP-1 inhibitor = blocks Pseudomonas aeruginosa IMP-1 metallo-beta-lactamase. purified IMP-1, nitrocefin hydrolysis, epi-absorbance fluorescence. inhibition, % at 5.6 µM. 0.45% of 290,000 active. AID 1556;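 active = inhibition above the mean plus 3 SD of all compounds in the same screening run, cut at about 4.5% in these data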;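 also: 0% = IMP-1 with DMSO and 100% = DMSO wells lacking enzyme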
#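 System: Purified recombinant IMP-1 metallo-beta-lactamase enzyme | Measured by: Fluorescence quenching readout, ex 480/em 530 nm | Replication: Singlicate | Incubation: 15 min preincubation plus 25 min reaction at 25 °C | Evaluation: Percent inhibition from optical density relative to buffer-blank wells | Benchmarks: DMSO with and without IMP-1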
# PAFAH1B2 FP inh = blocks human PAF acetylhydrolase 1b catalytic subunit 2; inhibition, % at 3.39 µM; recombinant PAFAH1B2, FP-rhodamine activity probe, fluorescence polarization; P68402; 1.2% of 340,000 active;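 active = inhibition above the mean of all tested compounds plus 3 SD, cut at about 24% in these data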;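 also: 0% = enzyme with DMSO and 100% = wells lacking PAFAH1B2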
# Target sequence (P68402 whole entry, looked up): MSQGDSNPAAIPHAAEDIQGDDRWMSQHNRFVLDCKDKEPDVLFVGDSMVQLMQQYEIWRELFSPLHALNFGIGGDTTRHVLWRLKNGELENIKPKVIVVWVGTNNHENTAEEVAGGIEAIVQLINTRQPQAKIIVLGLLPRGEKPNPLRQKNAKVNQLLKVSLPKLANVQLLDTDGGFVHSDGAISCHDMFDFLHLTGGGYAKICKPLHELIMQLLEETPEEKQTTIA
# * marks the source's active call; other numbers are inactive results; · = no result shown.
SMILES,PAFAH1B3 inh,pPAFAH FP inh,PAFAH2 FP inh,VIM-2 inhibitor,IMP-1 inhibitor,PAFAH1B2 FP inh
CCOc1cc2c(C#N)c(N3CCCC3)nc(N)c2c(N)n1,10,1,-4,·,·,4
Cc1ccc(Cl)c2c1=NC(=O)C=2c1[nH]c(=S)[nH]c1O,3,2,-2,2,6.4*,5
Cc1ccccc1N1CC(=O)N(c2ccccc2C)CC1=O,2,-5,-14,-3,-3,4
COc1ccc(C(=O)COC(=O)c2ccc(NC(C)=O)cc2)cc1[N+](=O)[O-],3,3,12,0,-1,0
CCOC(=O)N1CCC(=NNC(=O)c2cc3ccccc3cc2O)CC1,11,27*,7,-1,-3,2
O=C(C=C1SCCS1)/C=C/c1ccco1,8,25*,8,0,2,4
COc1ccc(NC(=O)CN(C)C(=O)CCNS(=O)(=O)c2ccc(Br)cc2)cc1,-1,0,-4,-2,-2,14
CCC1Nc2ncnc(N3CCc4ccccc4C3)c2N(Cc2ccc(Cl)cc2)C1=O (configuration not stated),-7,6,2,·,·,26*
COCCNC(=O)C(c1cccs1)N(Cc1cccs1)C(=O)Cn1nnc2ccccc21 (configuration not stated),5,3,4,0,4.6*,0
Oc1ccccc1N=N/C(=N/Nc1ccccc1O)c1ccccc1,9,10,5,·,·,4
Cc1cc(C)c(S(=O)(=O)NCc2csc(C)n2)c(C)c1,-3,·,3,1,-1,3
O=C1N=C(N2C=CC(=C3C=CNC=C3)C=C2)/C(=C/N=NC(=O)c2ccccc2O)S1,16,26*,16,-6,-7,7
O=c1cc(S(=O)(=O)Cc2ccccc2)[nH]c(=O)[nH]1,6,·,2,·,·,6
OCCN1CCN(c2ncnc3c2c(-c2ccccc2)cn3-c2ccc(F)cc2)CC1,4,25*,-5,4,-2,-1
Cc1ccc(S(=O)(=O)N2CCC(=O)N(C(COCc3ccc(Cl)c(Cl)c3)Cc3ccccc3)CC2)cc1 (configuration not stated),·,-2,·,-2,-2,·
COc1ccc(-n2ncc(S(=O)(=O)c3ccccc3)c2-c2ccc(Cl)cc2)cc1,2,1,0,-2,-1,3
O=C(COC(=O)CCNS(=O)(=O)c1ccccc1F)Nc1nnc(-c2ccccc2)o1,11,33*,10,·,·,1
Cc1ccc(C)n1C(CC(=O)O)c1ccc(C#N)cc1 (configuration not stated),·,25*,·,-2,-3,·
CC(C)Cc1cc(C(=O)N(C)C2CCCN(Cc3ccccc3F)C2)n(C)n1 (configuration not stated),-3,-2,-4,2,0,0
CC1=C(c2ccccc2)C(O)(c2ccccc2)C(C)C1=O (configuration not stated),7,·,-8,·,·,-1
C=CCOCCN1C(=O)C2C(c3ccccc3)C=CC(c3ccccc3)C2C1=O (configuration not stated),6,3,9,0,15*,-1
CC(=O)Nc1ccc(NC(=O)C(C)OC(=O)CSc2ccc(Br)cc2C)cc1 (configuration not stated),-4,15,10,-5,-2,24*
COc1ccc(Sc2ccc(/C=C3\C(=O)NN(c4ccccc4)C3=O)o2)cc1,15,29*,34*,-4,-1,42*
CC(=O)Nc1ccc(NC(=O)Nc2cccc(Cl)c2)cc1,-4,7,1,0,-1,0
COc1cccc(C(=O)N(Cc2nc(-c3ccc(C)cc3)no2)C(C)C)c1,-9,0,-3,-3,-6,2
SMILES,PAFAH1B3 inh,pPAFAH FP inh,PAFAH2 FP inh,VIM-2 inhibitor,IMP-1 inhibitor,PAFAH1B2 FP inh
CCc1ccc(OC2=NS(=O)(=O)c3ccccc32)cc1,8,·,0,-3,-3,3
Nc1cccc(C2=Nc3cccc4cccc(c34)N2)c1,33*,-3,-13,-3,-5,25*
Cn1nc(-c2ccc(N3CCCCC3)c(NC(=O)c3ccco3)c2)c2ccccc2c1=O,5,3,2,-3,-5,1
N#CC1(NC(=O)COC(=O)c2cc(O)c3ccccc3c2O)CCCCC1,50*,13,21,·,·,16
O=C(O)c1ccc(-c2ccco2)n1Cc1ccccc1,5,5,14,2,8.8*,9
O=C(Nc1ccccc1)Nc1n[nH]c2nnc(-c3ccccc3)c(-c3ccccc3)c12,-6,1,8,0,21*,-5
O=C(NN=Cc1cc(Br)c(O)c(Br)c1)c1ccccc1NS(=O)(=O)c1cccs1,30*,31*,11,·,·,4
Cc1cc(N2CCN(c3ccccn3)CC2)n2nc(C)nc2n1,3,1,-3,10*,-1,1
O=C1[C@H](Cc2ccccc2)NCC=CC[C@H](c2ccc(Cl)cc2)N1Cc1ccc(Cl)cc1,7,·,-4,·,·,7
OC1=C(O)c2nc3ccccc3nc21,7,0,10,-1,-2,3
CCc1ccc(NC(=O)NNC(=O)c2cc3ccccc3cc2O)cc1,13,33*,-19,-4,-3,8
O=C(OCc1nnc(-c2ccc(Cl)cc2)o1)c1ccncc1,4,5,1,-1,3,-1
N#CCC(=O)NN=C1CCCCCCCCCCC1,5,3,3,-2,-3,26*
O=C(CNS(=O)(=O)c1ccccc1)OCC(=O)c1ccc(F)cc1,2,13,11,0,0,3
Cc1ccc(-c2[nH]c(-c3ccc(C(=O)O)cc3)nc2-c2ccccc2)cc1,1,31*,2,-6,-5,6
O=C1N/C(=N/NC(=O)c2cccc3ccccc23)S/C1=C\c1ccccc1OCc1ccccc1,26*,·,10,-4,-3,14
C=C1c2cc(OC)ccc2NC(=O)N1CC,12,4,5,2,5.8*,6
S=c1[nH]nc(CCc2nc3ccccc3[nH]2)n1-c1cccc(Cl)c1,3,2,2,7.7*,-2,6
C=CCN(c1ccccc1)S(=O)(=O)c1cccc(C(=O)N2CC(C)CC(C)C2)c1 (configuration not stated),-1,3,-1,-4,-3,8
COc1ccc(/C=C2\Oc3cc(OCC(=O)N4CCC[C@H]4C(=O)O)ccc3C2=O)c(OC)c1,11,-6,-1,1,-1,-3
